Here are results for eleven molecules from ChEMBL document CHEMBL1144751, “Synthesis of caged 2,3,3a,7a-tetrahydro-3,6-methanobenzofuran-7(6H)-ones: Evaluating the minimum structure for apoptosis induction by gambogic acid” (Bioorg Med Chem, 2008).

pEC50: −log10 of the molar value.

Test [1] deals with T47D. Nature of the test: Induction of apoptosis in human T47D cells assessed as caspase 3 activation after 24 hrs. Type of test: functional, cell-based. The procedure, abridged:
(§1)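 Cell-based caspase-3 activation HTS assay. After compound exposure, the fluorogenic caspase-3 substrate N-(Ac-DEVD)-N-ethoxycarbonyl-R110 in caspase buffer was added and incubated 2 h at 37 °C. Fluorescence was read as RFU. Activation is the ratio of net RFU for treated samples to that of control samples. Values are means ± SEM of three or more experiments.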

In test [2] the test system is HCT-116. The test is described as follows: Growth inhibition of human HCT116 cells after 48 hrs by CellTiter-Glo assay. To be noted: HCT-116, 48 h. Type of test: functional. In outline: (§2)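 T47D, HCT116 and SNU398 cells from ATCC, run in 96-well format. Cells were exposed continuously to test compound for 48 h, then given CellTiter-Glo reagent, mixed by agitation, held 10–15 min at room temperature and read by luminescence. GI50 is the concentration giving 50% inhibition relative to untreated control cells. Values are means ± SEM of three experiments.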
On the technique in general: Cellular ATP, detected with luciferase, serves as a proxy for viable cell number.

Test [3] has as its system SNU-398. The test is described as follows: Growth inhibition of human SNU398 cells after 48 hrs by CellTiter-Glo assay. It counts as functional. To be noted: SNU-398, 48 h. In outline:
as §2

In test [4] the test system is HCT-116. The test is described as follows: Induction of apoptosis in human HCT116 cells assessed as caspase 3 activation after 24 hrs. It counts as functional, cell-based. To be noted: HCT-116, 24 h. In outline: as §1
In test [5] the test system is T47D. Nature of the test: Growth inhibition of human T47D cells after 48 hrs by CellTiter-Glo assay. It counts as functional. The procedure, abridged:
as §2

The subject of test [6] is SNU-398. The test is described as follows: Induction of apoptosis in human SNU398 cells assessed as caspase 3 activation after 24 hrs. It counts as functional, cell-based. To be noted: SNU-398, 24 h. In outline: as §1

On to `CC(C)=CC[C@@]12OC(C)(C)C3C[C@H](C=C4C(=O)C=C(c5ccccc5)O[C@]431)C2=O`, for which the results for the negative logarithm of the EC50 (pEC50) in the test on T47D [1], in the test with HCT-116 [4] and with SNU-398 [6] were 5.29, 5.27 and 5.59, respectively. Also, the GI50 (in general, the concentration at which growth is held to half of that of the control) was 1100 nM in the test with HCT-116 [2], 1200 nM in the test on SNU-398 [3] and 1400 nM with T47D [5].
Regarding `CC(C)=CC[C@]12OC(C)(C)C3C[C@@]4(OC(c5ccccc5)=CC(=O)C4=C[C@@H]31)C2=O`, the pEC50 (usually the EC50 on a negative log10 scale, so that one unit is a factor of ten) in the test on T47D [1] is 5.32; with HCT-116 [4], 5.44; in the test with SNU-398 [6], 5.60. Further, the values for the GI50 in the test on HCT-116 [2], with SNU-398 [3] and in the test with T47D [5] were 900 nM, 1200 nM and 1000 nM, respectively.
Regarding `C=CC[C@@]12C=C(C(=O)c3ccccc3)[C@]3(CC=C)C(CO[C@@]3(CC=C)C1=O)C2`, the pEC50 with T47D [1], with HCT-116 [4] and in the test on SNU-398 [6] was less than 4.70 in each case. Further, the GI50 in the test on HCT-116 [2], in the test on SNU-398 [3] and with T47D [5] was greater than 20000 nM each time.
Turning to `CC(C)=CCC[C@]1(C)C=Cc2c(O)c3c(c(CC=C(C)C)c2O1)O[C@]12C(C[C@H]4CC1C(C)(C)O[C@@]2(C/C=C(\C)C(=O)O)C4=O)C3=O` (stereo partly drawn), the negative-log EC50 (pEC50) in the test with T47D [1], in the test with HCT-116 [4] and in the test with SNU-398 [6] was less than 4.70 in each case. Also, the GI50 in the test on HCT-116 [2], in the test on SNU-398 [3] and in the test on T47D [5] was greater than 20000 nM throughout.
On to `CC(C)=CC[C@@]12OC(C)(C)C3C[C@H](C=C4C(=O)c5ccccc5O[C@]431)C2=O`, for which the negative logarithm of the EC50 (pEC50) was 5.52 in the test on T47D [1], 5.64 in the test on HCT-116 [4] and 6.05 in the test on SNU-398 [6]. The 50% growth inhibitory concentration (GI50) with HCT-116 [2], in the test with SNU-398 [3] and in the test on T47D [5] was 200 nM throughout.
For `C=CC[C@@]12OCC3C[C@H](CC4C(=O)c5ccccc5O[C@@]341)C2=O` (stereo partly drawn), the pEC50 in the test with T47D [1], in the test on HCT-116 [4] and with SNU-398 [6] was less than 4.70 throughout. The GI50 in the test on HCT-116 [2], in the test on SNU-398 [3] and with T47D [5] was greater than 20000 nM in each case.
As for `CC(C)=CCC[C@]1(C)C=Cc2c(O)c3c(c(CC=C(C)C)c2O1)O[C@]12C(=C[C@@H]4C[C@H]1C(C)(C)O[C@@]2(C/C=C(/C)C(=O)O)C4=O)C3=O` [GAMBOGIC ACID], the negative logarithm of the EC50 (pEC50) in the test on T47D [1], in the test on HCT-116 [4] and in the test on SNU-398 [6] was 6.15 throughout. Also, the values for the GI50 with HCT-116 [2], in the test with SNU-398 [3] and in the test with T47D [5] were 100 nM, 200 nM and 200 nM, respectively.
`CC(C)=CC[C@]12OC(C)(C)C3C[C@@]4(Oc5ccccc5C(=O)C4=C[C@@H]31)C2=O`: the pEC50 is 5.57 in the test on T47D [1], 5.72 in the test on HCT-116 [4] and 5.82 in the test on SNU-398 [6]. Further, the GI50 in the test with HCT-116 [2] came out at 200 nM; with SNU-398 [3], 300 nM; with T47D [5], 300 nM.
For `C=CC[C@@]12CC3CO[C@](CC=C)(C1=O)[C@@]3(CC=C)C=C2C(=O)c1ccccc1`, the pEC50 with T47D [1], in the test on HCT-116 [4] and in the test with SNU-398 [6] was less than 4.70 in each case.
As for `C=CC[C@@]12OCC3C[C@H](C=C4C(=O)c5ccccc5O[C@]431)C2=O`, the pEC50 with T47D [1] was less than 4.70; in the test with HCT-116 [4], 5.15; with SNU-398 [6] it was 5.24. For the same molecule, the results for the GI50 with HCT-116 [2], in the test with SNU-398 [3] and with T47D [5] were 1600 nM, 1900 nM and 1600 nM, respectively.
`C=CC[C@]12OCC3C[C@@]4(Oc5ccccc5C(=O)C4=C[C@@H]31)C2=O`: the negative logarithm of the EC50 (pEC50) in the test with T47D [1] is 5.23; in the test on HCT-116 [4], less than 4.70; in the test with SNU-398 [6], 5.29. Further, the figures for the GI50 with HCT-116 [2], with SNU-398 [3] and in the test with T47D [5] were 1500 nM, 1500 nM and 1400 nM, respectively.
